{
  "source": "ChEMBL document CHEMBL4229364",
  "about": "“Structure-activity relationships of 2, 4-disubstituted pyrimidines as dual ERα/VEGFR-2 ligands with anti-breast cancer activity” (Eur J Med Chem, 2018)",
  "key": {"Ishikawa": {"tested_on": "Ishikawa", "assay": "Antiproliferative activity against human Ishikawa cells after 48 hrs by MTT assay", "type": "functional, cell-based", "outline": "(§1)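 MTT assay. Cells were grown in RPMI1640 with 10% FBS and penicillin/streptomycin at 37°C, 5% CO2, seeded at 1×10^5/mL and rested 24 h. Compound was added at 4×10^-5 to 1×10^-6 mol/L for 48 h; controls received 1% DMSO. MTT (5 mg/mL) was added for 4 h in the dark and the formazan dissolved in DMSO. A490 was read and IC50 derived.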"}, "MCF7": {"tested_on": "MCF7", "assay": "Antiproliferative activity against human MCF7 cells after 48 hrs by MTT assay", "type": "functional, cell-based", "conditions": "MCF7, 48 h", "outline": "as §1"}, "HUVEC": {"tested_on": "HUVEC", "assay": "Antiproliferative activity against HUVEC after 48 hrs by MTT assay", "type": "functional, cell-based", "conditions": "Homo sapiens", "outline": "as §1"}, "[1]": {"molecular_target": "T1, Vascular endothelial growth factor receptor 2 (Homo sapiens, UniProt P35968)", "T1 sequence (P35968 whole entry)": "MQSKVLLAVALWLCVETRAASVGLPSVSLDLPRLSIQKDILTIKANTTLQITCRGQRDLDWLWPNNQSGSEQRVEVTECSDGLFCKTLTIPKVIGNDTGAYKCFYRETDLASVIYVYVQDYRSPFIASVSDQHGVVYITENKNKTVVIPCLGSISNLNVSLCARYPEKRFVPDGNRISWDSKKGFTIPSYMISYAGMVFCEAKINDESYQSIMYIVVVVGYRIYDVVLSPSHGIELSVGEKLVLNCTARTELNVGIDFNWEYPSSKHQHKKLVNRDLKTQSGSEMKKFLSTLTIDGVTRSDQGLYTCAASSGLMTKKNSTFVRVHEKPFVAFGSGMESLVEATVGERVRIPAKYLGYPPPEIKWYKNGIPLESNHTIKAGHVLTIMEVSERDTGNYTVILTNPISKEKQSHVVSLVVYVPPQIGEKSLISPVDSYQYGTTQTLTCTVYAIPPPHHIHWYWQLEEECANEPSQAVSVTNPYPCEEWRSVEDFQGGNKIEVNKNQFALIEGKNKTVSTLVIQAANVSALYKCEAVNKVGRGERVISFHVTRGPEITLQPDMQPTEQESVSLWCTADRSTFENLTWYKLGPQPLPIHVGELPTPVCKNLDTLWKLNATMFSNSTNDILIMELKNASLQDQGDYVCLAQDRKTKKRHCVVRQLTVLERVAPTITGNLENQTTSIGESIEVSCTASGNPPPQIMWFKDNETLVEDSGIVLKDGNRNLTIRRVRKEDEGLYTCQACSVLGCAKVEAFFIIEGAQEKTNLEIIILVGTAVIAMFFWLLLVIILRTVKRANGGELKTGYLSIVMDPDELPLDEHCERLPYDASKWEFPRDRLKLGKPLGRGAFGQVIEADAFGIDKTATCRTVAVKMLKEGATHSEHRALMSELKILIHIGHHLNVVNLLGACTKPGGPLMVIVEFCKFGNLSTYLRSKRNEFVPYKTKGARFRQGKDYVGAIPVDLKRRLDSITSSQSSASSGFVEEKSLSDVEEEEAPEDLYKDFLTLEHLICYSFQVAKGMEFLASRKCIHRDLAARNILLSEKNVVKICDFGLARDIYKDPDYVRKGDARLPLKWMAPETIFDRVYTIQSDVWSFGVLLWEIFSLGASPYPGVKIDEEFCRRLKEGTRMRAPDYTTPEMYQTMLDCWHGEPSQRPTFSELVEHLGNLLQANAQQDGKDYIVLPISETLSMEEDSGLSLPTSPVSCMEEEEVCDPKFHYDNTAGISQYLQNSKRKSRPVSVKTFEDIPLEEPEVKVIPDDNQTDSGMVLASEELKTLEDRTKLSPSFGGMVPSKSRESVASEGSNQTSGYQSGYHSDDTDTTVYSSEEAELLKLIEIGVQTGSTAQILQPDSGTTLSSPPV", "conditions": "at 10 µM"}, "[2]": {"molecular_target": "T1, Vascular endothelial growth factor receptor 2", "assay": "Inhibition of VEGFR2 (unknown origin) using TK substrate after 1 hr by HTRF assay"}, "Estrogen receptor": {"molecular_target": "T2, Estrogen receptor (Homo sapiens, UniProt P03372)", "T2 sequence (P03372 whole entry)": "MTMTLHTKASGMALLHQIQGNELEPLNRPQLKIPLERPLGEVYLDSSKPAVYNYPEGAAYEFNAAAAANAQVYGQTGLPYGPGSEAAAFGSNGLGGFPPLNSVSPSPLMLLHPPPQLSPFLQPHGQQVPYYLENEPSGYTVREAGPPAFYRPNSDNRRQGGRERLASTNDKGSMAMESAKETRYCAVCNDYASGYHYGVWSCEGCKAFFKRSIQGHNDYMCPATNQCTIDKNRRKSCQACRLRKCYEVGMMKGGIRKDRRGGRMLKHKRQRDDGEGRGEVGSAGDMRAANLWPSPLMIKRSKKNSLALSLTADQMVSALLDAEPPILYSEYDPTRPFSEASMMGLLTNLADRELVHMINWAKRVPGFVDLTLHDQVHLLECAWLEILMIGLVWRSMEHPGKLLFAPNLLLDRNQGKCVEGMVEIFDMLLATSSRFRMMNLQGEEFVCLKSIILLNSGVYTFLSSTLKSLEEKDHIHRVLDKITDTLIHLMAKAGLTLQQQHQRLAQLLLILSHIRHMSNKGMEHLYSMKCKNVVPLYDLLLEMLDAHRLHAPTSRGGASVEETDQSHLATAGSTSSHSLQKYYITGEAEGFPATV", "assay": "Displacement of Fluormone ES2 Green from full length human ER-alpha expressed in insect cells after 2 hrs by fluorescence polarization assay"}},
  "data": [
    {"compound": "COc1ccc(-c2nc(Cl)cc(Nc3ccc(OCCN(C)C)cc3)n2)cc1", "values": [
      {"measurement": "IC50", "setting": "Ishikawa", "result": 5.67, "unit": "µM"},
      {"measurement": "IC50", "setting": "MCF7", "result": 3.54, "unit": "µM"},
      {"measurement": "IC50", "setting": "HUVEC", "result": 6.31, "unit": "µM"},
      {"measurement": "inhibition", "setting": "[1]", "result": 40, "unit": "%"},
      {"measurement": "IC50", "setting": "[2]", "result": "> 1", "unit": "µM"}
    ]},
    {"compound": "CCN(CC)CCOc1ccc(Nc2nc(-c3ccc(O)cc3)nc(Cl)c2-c2ccccc2)cc1", "values": [
      {"measurement": "IC50", "setting": "Ishikawa", "result": 12, "unit": "µM"},
      {"measurement": "IC50", "setting": "MCF7", "result": 35.6, "unit": "µM"},
      {"measurement": "IC50", "setting": "HUVEC", "result": 8.81, "unit": "µM"},
      {"measurement": "inhibition", "setting": "[1]", "result": 76.9, "unit": "%"},
      {"measurement": "IC50", "setting": "[2]", "result": "> 1", "unit": "µM"}
    ]},
    {"compound": "COc1ccc(-c2nc(Cl)c(-c3ccccc3)c(Nc3ccc(NC(=O)CN4CCCC4)cc3)n2)cc1", "values": [
      {"measurement": "IC50", "setting": "Ishikawa", "result": "> 40", "unit": "µM"},
      {"measurement": "IC50", "setting": "MCF7", "result": "> 40", "unit": "µM"},
      {"measurement": "IC50", "setting": "HUVEC", "result": "> 40", "unit": "µM"},
      {"measurement": "inhibition", "setting": "[1]", "result": 87.3, "unit": "%"},
      {"measurement": "IC50", "setting": "[2]", "result": 0.203, "unit": "µM"}
    ]},
    {"compound": "COc1ccc(-c2nc(Cl)c(-c3ccccc3)c(Oc3ccc(OCCN(C)C)cc3)n2)cc1", "values": [
      {"measurement": "IC50", "setting": "Ishikawa", "result": 17.7, "unit": "µM"},
      {"measurement": "IC50", "setting": "MCF7", "result": 21.8, "unit": "µM"},
      {"measurement": "IC50", "setting": "HUVEC", "result": 11.7, "unit": "µM"},
      {"measurement": "inhibition", "setting": "[1]", "result": 90.9, "unit": "%"},
      {"measurement": "IC50", "setting": "[2]", "result": 0.101, "unit": "µM"}
    ]},
    {"compound": "CCN(CC)CCOc1ccc(Oc2cc(Cl)nc(-c3ccc(OC)cc3)n2)cc1", "values": [
      {"measurement": "IC50", "setting": "Ishikawa", "result": 24.9, "unit": "µM"},
      {"measurement": "IC50", "setting": "MCF7", "result": 49.6, "unit": "µM"},
      {"measurement": "IC50", "setting": "HUVEC", "result": 23.3, "unit": "µM"},
      {"measurement": "inhibition", "setting": "[1]", "result": 80, "unit": "%"},
      {"measurement": "IC50", "setting": "[2]", "result": "> 1", "unit": "µM"},
      {"measurement": "IC50", "setting": "Estrogen receptor", "result": 5.13, "unit": "µM"}
    ]},
    {"compound": "COc1ccc(-c2nc(Cl)c(-c3ccccc3)c(Nc3ccc(OCCN4CCCC4)cc3)n2)cc1", "values": [
      {"measurement": "IC50", "setting": "Ishikawa", "result": 3.81, "unit": "µM"},
      {"measurement": "IC50", "setting": "MCF7", "result": 7.84, "unit": "µM"},
      {"measurement": "IC50", "setting": "HUVEC", "result": 5.02, "unit": "µM"},
      {"measurement": "inhibition", "setting": "[1]", "result": 49.4, "unit": "%"},
      {"measurement": "IC50", "setting": "[2]", "result": "> 1", "unit": "µM"}
    ]},
    {"compound": "CC/C(=C(\\c1ccccc1)c1ccc(OCCN(C)C)cc1)c1ccccc1", "note": "[TAMOXIFEN]", "values": [
      {"measurement": "IC50", "setting": "Ishikawa", "result": 26.5, "unit": "µM"},
      {"measurement": "IC50", "setting": "MCF7", "result": 15.5, "unit": "µM"}
    ]},
    {"compound": "COc1ccc(-c2nc(Cl)cc(Nc3ccc(OCCN4CCCC4)cc3)n2)cc1", "values": [
      {"measurement": "IC50", "setting": "Ishikawa", "result": 17.3, "unit": "µM"},
      {"measurement": "IC50", "setting": "MCF7", "result": 43.7, "unit": "µM"},
      {"measurement": "IC50", "setting": "HUVEC", "result": 11.3, "unit": "µM"},
      {"measurement": "inhibition", "setting": "[1]", "result": 51.9, "unit": "%"},
      {"measurement": "IC50", "setting": "[2]", "result": "> 1", "unit": "µM"}
    ]},
    {"compound": "COc1ccc(-c2nc(Cl)c(-c3ccccc3)c(Oc3ccc(OCCN4CCCC4)cc3)n2)cc1", "values": [
      {"measurement": "IC50", "setting": "Ishikawa", "result": 14.1, "unit": "µM"},
      {"measurement": "IC50", "setting": "MCF7", "result": 32.4, "unit": "µM"},
      {"measurement": "IC50", "setting": "HUVEC", "result": 10.6, "unit": "µM"},
      {"measurement": "inhibition", "setting": "[1]", "result": 75.3, "unit": "%"},
      {"measurement": "IC50", "setting": "[2]", "result": "> 1", "unit": "µM"},
      {"measurement": "IC50", "setting": "Estrogen receptor", "result": 2.17, "unit": "µM"}
    ]},
    {"compound": "CCN(CC)CCOc1ccc(Oc2nc(-c3ccc(OC)cc3)nc(Cl)c2-c2ccccc2)cc1", "values": [
      {"measurement": "IC50", "setting": "Ishikawa", "result": 23.5, "unit": "µM"},
      {"measurement": "IC50", "setting": "MCF7", "result": "> 40", "unit": "µM"},
      {"measurement": "IC50", "setting": "HUVEC", "result": 15.1, "unit": "µM"},
      {"measurement": "inhibition", "setting": "[1]", "result": 60.2, "unit": "%"},
      {"measurement": "IC50", "setting": "[2]", "result": "> 1", "unit": "µM"}
    ]},
    {"compound": "COc1ccc(-c2nc(Cl)cc(Oc3ccc(OCCN4CCCC4)cc3)n2)cc1", "values": [
      {"measurement": "IC50", "setting": "Ishikawa", "result": 25.5, "unit": "µM"},
      {"measurement": "IC50", "setting": "MCF7", "result": 21.3, "unit": "µM"},
      {"measurement": "IC50", "setting": "HUVEC", "result": 15.8, "unit": "µM"},
      {"measurement": "inhibition", "setting": "[1]", "result": 39.8, "unit": "%"},
      {"measurement": "IC50", "setting": "[2]", "result": "> 1", "unit": "µM"},
      {"measurement": "IC50", "setting": "Estrogen receptor", "result": 6.22, "unit": "µM"}
    ]},
    {"compound": "CCN(CC)CC(=O)Nc1ccc(Nc2cc(Cl)nc(-c3ccc(OC)cc3)n2)cc1", "values": [
      {"measurement": "IC50", "setting": "Ishikawa", "result": 5.81, "unit": "µM"},
      {"measurement": "IC50", "setting": "MCF7", "result": "> 40", "unit": "µM"},
      {"measurement": "IC50", "setting": "HUVEC", "result": 15, "unit": "µM"},
      {"measurement": "inhibition", "setting": "[1]", "result": 44, "unit": "%"},
      {"measurement": "IC50", "setting": "[2]", "result": "> 1", "unit": "µM"}
    ]}
  ]
}
